Assay results pooled from the literature.
KIT D816V: Mast/stem cell growth factor receptor Kit (KIT, Homo sapiens, UniProt P10721, D816V)
KIT D816H: Mast/stem cell growth factor receptor Kit (KIT, Homo sapiens, UniProt P10721, D816H)
KIT autoinhibited: Mast/stem cell growth factor receptor Kit, autoinhibited (KIT, Homo sapiens, UniProt P10721)
KIT V559D: Mast/stem cell growth factor receptor Kit (KIT, Homo sapiens, UniProt P10721, V559D)
KIT A829P: Mast/stem cell growth factor receptor Kit (KIT, Homo sapiens, UniProt P10721, A829P)
KIT L576P: Mast/stem cell growth factor receptor Kit (KIT, Homo sapiens, UniProt P10721, L576P)
KIT: Mast/stem cell growth factor receptor Kit (KIT, Homo sapiens, UniProt P10721)
KIT T670I/V559D: Mast/stem cell growth factor receptor Kit (KIT, Homo sapiens, UniProt P10721, T670I/V559D)
KIT V559D/V654A: Mast/stem cell growth factor receptor Kit (KIT, Homo sapiens, UniProt P10721, V559D/V654A)

Structure (SMILES)	target	effect on	method	concentration	remaining binding [%]
COc1cccc(CNC(=O)c2nc3scc(COCc4ccc(C(=O)O)cc4)c3c(=O)[nH]2)c1	KIT D816V	cell-free assay	competition with immobilised ligand	1 µM	100
N[C@@H]1CCN(c2nccc(-c3cnn4ncccc34)n2)C1	KIT D816H	binding		1 µM	100
COc1ncc2cc3ccccc3nc2c1C#N	KIT autoinhibited	cell-free assay	competition with immobilised ligand	5 µM	98
CN1CCN(c2ccc(Nc3nccc(-c4ccccc4)n3)cc2C(F)(F)F)CC1	KIT V559D	binding		10 µM	0.05
O=c1nc(-c2ccccn2)sc2ccccc12	KIT A829P	binding	competition with immobilised ligand	1 µM	100
CN1CCN(c2ccc(Nc3nccc(-c4cccc([N+](=O)[O-])c4)n3)cc2C(F)(F)F)CC1	KIT V559D	binding		10 µM	0
Cc1cc(-n2nc(Cc3cc(F)cc(C(F)(F)F)c3)nc2C)ccc1C(N)=O	KIT A829P	cell-free assay	competition with immobilised ligand	1 µM	100
CNC(=O)[C@@H]1CC[C@@H](n2c(-c3ccc4cnccc4c3)nc3ccc(C(=O)NCc4cccc(C(N)=O)c4)cc32)C1	KIT L576P	binding	competition with immobilised ligand	1 µM	99
O=C(c1ccc(Nc2nccc(-c3cc4ccccc4s3)n2)cc1)N1CCC(N2CCCC2)CC1	KIT	binding	competition with immobilised ligand	1 µM	53
COc1cnc(Nc2cccc(S(N)(=O)=O)c2)nc1N1CCN(c2ccccc2)C(=O)C1	KIT	binding	competition with immobilised ligand	1 µM	98
O=C(Nc1cccnn1)N1CCC(=Cc2cccc(Oc3ccc(C(F)(F)F)cn3)c2)CC1	KIT L576P	binding	competition with immobilised ligand	1 µM	0
Nc1ncc2c(n1)-c1c([nH]c3ccc(C#CC4CC4)cc13)CCCC2	KIT A829P	binding	competition with immobilised ligand	1 µM	72
O=C(Nc1c[nH]nc1C(=O)NC1CCNCC1)c1cc(F)cc(F)c1	KIT D816H	binding	competition with immobilised ligand	1 µM	100
O=C(NCCCN1CCOCC1)c1ccc(Nc2ncc(Cl)c(-c3ccc(Cl)s3)n2)cc1	KIT D816V	binding	competition with immobilised ligand	1 µM	26
CCN1CCN(Cc2ccc(C(=O)Nc3ccc(C)c(Oc4ccc5c(c4)CC(=O)N5)c3)cc2C(F)(F)F)CC1	KIT T670I/V559D	binding	competition with immobilised ligand	1 µM	58
C[C@@H](c1ccc(-n2cnc3c(N)ncnc32)cc1)N1CCc2nn(C)c(Cc3ccccc3)c2C1=O	KIT D816H	binding	competition with immobilised ligand	0.1 µM	64
Cc1cc(NC(=O)c2cccc(S(F)(F)(F)(F)F)c2)cc(-n2ccn3nc(-c4cccnc4)cc23)c1	KIT	cell-free assay	competition with immobilised ligand	1 µM	89.5

Structure (SMILES)	target	effect on	method	concentration	remaining binding [%]
O=C(NCC1CCOCC1)c1n[nH]cc1NC(=O)c1c(F)cccc1F	KIT D816H	binding	competition with immobilised ligand	1 µM	69
O=C(NS(=O)(=O)c1ccc(NCC2CCOCC2)c([N+](=O)[O-])c1)c1ccc(N2CCN(Cc3ccc(C(F)(F)F)cc3-c3ccc(Cl)cc3)CC2)cc1Oc1cnc2[nH]ccc2c1	KIT V559D	cell-free assay	competition with immobilised ligand	1 µM	100
COc1cnc(Nc2cccc(S(N)(=O)=O)c2)nc1N1CCN(c2ccccc2)CC1	KIT autoinhibited	binding	competition with immobilised ligand	1 µM	90
C[C@H]1CCN(c2nccc(-c3cnn4ncccc34)n2)C1	KIT V559D/V654A	binding		1 µM	79
O=C(c1ccc(Nc2ncc(Cl)c(-c3cc4ccccc4s3)n2)cc1)N1CCC(N2CCCC2)CC1	KIT A829P	binding	competition with immobilised ligand	1 µM	19
CN(C)c1nccc(-c2cnn3ncccc23)n1	KIT D816V	binding		1 µM	60
COc1ccc2cc(OCC3(C(=O)O)CN(C(=O)c4ccc(F)cc4)C3)ccc2c1	KIT L576P	cell-free assay	competition with immobilised ligand	1 µM	100
CN(C)c1ncc(F)c(-c2cnn3ncccc23)n1	KIT D816H	binding		1 µM	72
O=C(NCCCN1CCOCC1)c1ccc(Nc2nccc(-c3cc4ccccc4s3)n2)cc1	KIT	binding	competition with immobilised ligand	1 µM	63
c1cnn2ncc(-c3ccnc(N4CCC45COC5)n3)c2c1	KIT T670I/V559D	binding		1 µM	84
c1cncc(-c2cccc(Nc3nccc(NC4CCCCC4)n3)c2)c1	KIT V559D/V654A	binding	competition with immobilised ligand	10 µM	43
Cc1cnc(Nc2ccc(C(=O)N3CCC(N4CCCC4)CC3)cc2)nc1-c1cc2ccccc2s1	KIT V559D/V654A	binding	competition with immobilised ligand	1 µM	29
C=CC(=O)N1CCC(C(=O)NCC(=O)N2CCN(c3nc(-c4cnc(N)nc4C(F)F)nc(N4CCOCC4)n3)CC2)CC1	KIT autoinhibited	binding	competition with immobilised ligand	1 µM	35
F[C@@H]1CCN(c2nccc(-c3cnn4ncccc34)n2)C1	KIT A829P	binding		1 µM	74
Cc1c(C(=O)O)cc(-c2ccc(C3CCNCC3)cc2)c2ccc(-c3ccc(C(F)(F)F)cc3)cc12	KIT D816H	binding	competition with immobilised ligand	1 µM	100
Cc1cnn2ncc(-c3ccnc(N(C)C)n3)c2c1	KIT	binding		1 µM	100
O=C(c1ccc(Nc2ncc(Cl)c(-c3ccc(Cl)s3)n2)cc1)N1CCC(N2CCCC2)CC1	KIT L576P	binding	competition with immobilised ligand	1 µM	1.4
